From ChEMBL document CHEMBL1151448, “Comparative antianaerobic activities of doripenem determined by MIC and time-kill analysis” (2008)
Values after ≈ are worked out from the molar mass of the structure shown.

Columns and labels:
Assay type in all cases: functional
[1] = test system: Paraclostridium bifermentans; test: Antimicrobial activity against Clostridium bifermentans isolated from intra-abdominal infection and pelvic inflammatory disease patients after 48 hrs by agar dilution method
Method in brief: (§1)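 CLSI agar dilution on brucella blood agar supplemented with laked sheep blood, hemin and vitamin K. Inocula of about 1 × 10^5 CFU/spot were applied by Steers replicator, and plates were incubated 48 h at 35°C in an anaerobic glove box. MIC was the concentration giving marked growth reduction versus the anaerobic control plate. QC strains were included each run, and β-lactamase was detected by Cefinase disk.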

[2] = test system: Prevotella denticola; test: Antimicrobial activity against beta lactamase-positive Prevotella denticola isolated from intra-abdominal infection and pelvic inflammatory disease patients after 48 hrs by agar dilution method; method in brief: as §1
[3] = test system: Bacteroides fragilis; test: Antimicrobial activity against beta lactamase-positive Bacteroides fragilis isolated from intra-abdominal infection and pelvic inflammatory disease patients after 48 hrs by agar dilution method; method in brief: as §1
[4] = test system: Porphyromonas asaccharolytica; test: Antimicrobial activity against Porphyromonas asaccharolyticus isolated from intra-abdominal infection and pelvic inflammatory disease patients after 48 hrs by agar dilution method; method in brief: as §1
[5] = test system: Anaerococcus prevotii; test: Antimicrobial activity against Anaerococcus prevotii isolated from intra-abdominal infection and pelvic inflammatory disease patients after 48 hrs by agar dilution method; method in brief: as §1
[6] = test system: Porphyromonas levii; test: Antimicrobial activity against Porphyromonas levii isolated from intra-abdominal infection and pelvic inflammatory disease patients after 48 hrs by agar dilution method; method in brief: as §1
[7] = test system: Parvimonas micra; test: Antimicrobial activity against Micromonas micros isolated from intra-abdominal infection and pelvic inflammatory disease patients after 48 hrs by agar dilution method; method in brief: as §1
[8] = test system: Fusobacterium mortiferum; test: Antimicrobial activity against beta lactamase-positive Fusobacterium mortiferum isolated from intra-abdominal infection and pelvic inflammatory disease patients after 48 hrs by agar dilution method; method in brief: as §1
[9] = test system: Prevotella buccae; test: Antimicrobial activity against beta lactamase-positive Prevotella buccae isolated from intra-abdominal infection and pelvic inflammatory disease patients after 48 hrs by agar dilution method; settings: Segatella buccae; method in brief: as §1
[10] = test system: Prevotella melaninogenica; test: Antimicrobial activity against beta lactamase-positive Prevotella melaninogenica isolated from intra-abdominal infection and pelvic inflammatory disease patients after 48 hrs by agar dilution method; method in brief: as §1
[11] = test system: Paeniclostridium sordellii; test: Antimicrobial activity against Clostridium sordellii isolated from intra-abdominal infection and pelvic inflammatory disease patients after 48 hrs by agar dilution method; settings: Paraclostridium sordellii; method in brief: as §1
[12] = test system: Bacteroides thetaiotaomicron; test: Antimicrobial activity against beta lactamase-positive Bacteroides thetaiotaomicron isolated from intra-abdominal infection and pelvic inflammatory disease patients after 48 hrs by agar dilution method; method in brief: as §1
[13] = test system: Anaerococcus tetradius; test: Antimicrobial activity against Anaerococcus tetradius isolated from intra-abdominal infection and pelvic inflammatory disease patients after 48 hrs by agar dilution method; method in brief: as §1
[14] = test system: Clostridium perfringens; test: Antimicrobial activity against Clostridium perfringens isolated from intra-abdominal infection and pelvic inflammatory disease patients after 48 hrs by agar dilution method
Method in brief: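 CLSI agar dilution on brucella blood agar supplemented with laked sheep blood, hemin and vitamin K. Inoculum about 1 × 10^5 CFU/spot, applied by Steers replicator. Plates incubated 48 h at 35°C in an anaerobic glove box. MIC is the concentration giving marked growth reduction versus the anaerobic control plate. Standard QC strains included in each run.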

[15] = test system: Porphyromonas gingivalis; test: Antimicrobial activity against Porphyromonas gingivalis isolated from intra-abdominal infection and pelvic inflammatory disease patients after 48 hrs by agar dilution method; method in brief: as §1
[16] = test system: Prevotella intermedia; test: Antimicrobial activity against beta lactamase-positive Prevotella intermedia isolated from intra-abdominal infection and pelvic inflammatory disease patients after 48 hrs by time kill analysis
Method in brief: (§2)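 The MIC was read by inspecting macrodilution time-kill tubes. Vials held prereduced brucella broth with 5% laked horse blood cells, hemin 5 μg/ml and vitamin K1 1 μg/ml. Final inoculum was 10^6–10^7 CFU/ml, prepared inside the anaerobe chamber. Vials were incubated 48 h at 35°C in a shaking water bath.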

[17] = test system: Finegoldia magna; test: Antimicrobial activity against beta lactamase-positive Finegoldia magna isolated from intra-abdominal infection and pelvic inflammatory disease patients after 48 hrs by time kill analysis; method in brief: as §2
[18] = test system: Peptostreptococcus anaerobius; test: Antimicrobial activity against Peptostreptococcus anaerobius isolated from intra-abdominal infection and pelvic inflammatory disease patients after 48 hrs by agar dilution method; method in brief: as §1
[19] = test system: Clostridium perfringens; test: Antimicrobial activity against Clostridium perfringens isolated from intra-abdominal infection and pelvic inflammatory disease patients after 48 hrs by time kill analysis
Method in brief: (§3)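 Macrodilution in prereduced brucella broth with 5% laked horse blood cells, 5 μg/ml hemin and 1 μg/ml vitamin K1. Final inoculum 10^6 to 10^7 CFU/ml, prepared inside the anaerobe chamber. Vials incubated 48 h at 35°C in a shaking water bath. MIC read by inspecting the time-kill tubes, alongside an antibiotic-free growth control.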

[20] = test system: [Clostridium] innocuum; test: Antimicrobial activity against Clostridium innocuum isolated from intra-abdominal infection and pelvic inflammatory disease patients after 48 hrs by agar dilution method; method in brief: as §1
[21] = test system: Prevotella corporis; test: Antimicrobial activity against beta lactamase-positive Prevotella corporis isolated from intra-abdominal infection and pelvic inflammatory disease patients after 48 hrs by agar dilution method; method in brief: as §1
[22] = test system: Fusobacterium necrophorum; test: Antimicrobial activity against Fusobacterium necrophorum isolated from intra-abdominal infection and pelvic inflammatory disease patients after 48 hrs by agar dilution method; method in brief: as §1
[23] = test system: Parabacteroides distasonis; test: Antimicrobial activity against beta lactamase-positive Bacteroides distasonis isolated from intra-abdominal infection and pelvic inflammatory disease patients after 48 hrs by agar dilution method; method in brief: as §1
[24] = test system: Fusobacterium varium; test: Antimicrobial activity against Fusobacterium varium isolated from intra-abdominal infection and pelvic inflammatory disease patients after 48 hrs by agar dilution method; method in brief: as §1
[25] = test system: Fusobacterium nucleatum; test: Antimicrobial activity against beta lactamase-positive Fusobacterium nucleatum isolated from intra-abdominal infection and pelvic inflammatory disease patients after 48 hrs by agar dilution method; method in brief: as §1
[26] = test system: Clostridium cadaveris; test: Antimicrobial activity against Clostridium cadaveris isolated from intra-abdominal infection and pelvic inflammatory disease patients after 48 hrs by agar dilution method; method in brief: as §1
[27] = test system: Clostridium paraputrificum; test: Antimicrobial activity against Clostridium paraputrificum isolated from intra-abdominal infection and pelvic inflammatory disease patients after 48 hrs by agar dilution method; method in brief: as §1
[28] = test system: Phocaeicola vulgatus; test: Antimicrobial activity against beta lactamase-positive Bacteroides vulgatus isolated from intra-abdominal infection and pelvic inflammatory disease patients after 48 hrs by agar dilution method; method in brief: as §1
[29] = test system: Peptoniphilus asaccharolyticus; test: Antimicrobial activity against Peptoniphilus asaccharolyticus isolated from intra-abdominal infection and pelvic inflammatory disease patients after 48 hrs by agar dilution method; method in brief: as §1
[30] = test system: Prevotella nigrescens; test: Antimicrobial activity against beta lactamase-positive Prevotella nigrescens isolated from intra-abdominal infection and pelvic inflammatory disease patients after 48 hrs by agar dilution method; method in brief: as §1
[31] = test system: Bacteroides ovatus; test: Antimicrobial activity against beta lactamase-positive Bacteroides ovatus isolated from intra-abdominal infection and pelvic inflammatory disease patients after 48 hrs by agar dilution method; method in brief: as §1
[32] = test system: Thomasclavelia ramosa; test: Antimicrobial activity against Clostridium ramosum isolated from intra-abdominal infection and pelvic inflammatory disease patients after 48 hrs by agar dilution method; method in brief: as §1
[33] = test system: Finegoldia magna; test: Antimicrobial activity against Finegoldia magna isolated from intra-abdominal infection and pelvic inflammatory disease patients after 48 hrs by agar dilution method; method in brief: as §1
[34] = test system: Clostridioides difficile; test: Antimicrobial activity against Clostridium difficile isolated from intra-abdominal infection and pelvic inflammatory disease patients after 48 hrs by agar dilution method; method in brief: as §1
[35] = test system: Prevotella disiens; test: Antimicrobial activity against beta lactamase-positive Prevotella disiens isolated from intra-abdominal infection and pelvic inflammatory disease patients after 48 hrs by agar dilution method; method in brief: as §1
[36] = test system: Prevotella intermedia; test: Antimicrobial activity against beta lactamase-positive Prevotella intermedia isolated from intra-abdominal infection and pelvic inflammatory disease patients after 48 hrs by agar dilution method; method in brief: as §1
[37] = test system: Enterocloster clostridioformis; test: Antimicrobial activity against Clostridium clostridioforme isolated from intra-abdominal infection and pelvic inflammatory disease patients after 48 hrs by agar dilution method; method in brief: as §1
[38] = test system: Bacteroides fragilis; test: Antimicrobial activity against beta lactamase-positive Bacteroides fragilis isolated from intra-abdominal infection and pelvic inflammatory disease patients after 48 hrs by time kill analysis; method in brief: as §2
[39] = test system: Clostridioides difficile; test: Antimicrobial activity against Clostridium difficile isolated from intra-abdominal infection and pelvic inflammatory disease patients after 48 hrs by time kill analysis; method in brief: as §3
[40] = test system: Prevotella bivia; test: Antimicrobial activity against beta lactamase-positive Prevotella bivia isolated from intra-abdominal infection and pelvic inflammatory disease patients after 48 hrs by agar dilution method; method in brief: as §1

CCC[C@@H]1C[C@@H](C(=O)N[C@@H]([C@H]2O[C@H](SC)[C@H](O)[C@@H](O)[C@H]2O)[C@H](C)Cl)N(C)C1 [CLINDAMYCIN]
MIC [1]: 0.06 µg/mL (≈ 0.141 µM)
MIC50 [2]: 0.03 µg/mL (≈ 0.0706 µM)
MIC90 [2]: 0.03 µg/mL (≈ 0.0706 µM)
MIC50 [3]: 1 µg/mL (≈ 2.35 µM)
MIC90 [3]: 4 µg/mL (≈ 9.41 µM)
MIC [4]: ≤ 0.016 µg/mL
MIC [5]: 0.125 µg/mL (≈ 0.294 µM)
MIC [6]: ≤ 0.016 µg/mL
MIC50 [7]: 0.25 µg/mL (≈ 0.588 µM)
MIC90 [7]: 0.5 µg/mL (≈ 1.18 µM)
MIC [8]: 0.06 µg/mL (≈ 0.141 µM)
MIC50 [8]: 0.06 µg/mL (≈ 0.141 µM)
MIC90 [8]: 0.25 µg/mL (≈ 0.588 µM)
MIC [9]: ≤ 0.016 µg/mL
MIC50 [9]: ≤ 0.016 µg/mL
MIC90 [9]: 0.03 µg/mL (≈ 0.0706 µM)
MIC50 [10]: 0.03 µg/mL (≈ 0.0706 µM)
MIC90 [10]: ≤ 0.016 µg/mL
MIC [11]: 1 µg/mL (≈ 2.35 µM)
MIC50 [12]: 4 µg/mL (≈ 9.41 µM)
MIC90 [12]: 8 µg/mL (≈ 18.8 µM)
MIC [13]: 0.5 µg/mL (≈ 1.18 µM)
MIC50 [13]: 0.5 µg/mL (≈ 1.18 µM)
MIC50 [14]: 1 µg/mL (≈ 2.35 µM)
MIC90 [14]: 2 µg/mL (≈ 4.71 µM)
MIC [15]: ≤ 0.016 µg/mL
MIC [16]: 0.016 µg/mL (≈ 0.0376 µM)
MIC [17]: 0.25 µg/mL (≈ 0.588 µM)
MIC [18]: 0.03 µg/mL (≈ 0.0706 µM)
MIC50 [18]: 0.03 µg/mL (≈ 0.0706 µM)
MIC90 [18]: 0.25 µg/mL (≈ 0.588 µM)
MIC [19]: 0.125 µg/mL (≈ 0.294 µM)
MIC50 [20]: 1 µg/mL (≈ 2.35 µM)
MIC [21]: ≤ 0.016 µg/mL
MIC50 [21]: ≤ 0.016 µg/mL
MIC90 [21]: 0.03 µg/mL (≈ 0.0706 µM)
MIC50 [22]: 0.06 µg/mL (≈ 0.141 µM)
MIC90 [22]: 0.25 µg/mL (≈ 0.588 µM)
MIC50 [23]: 4 µg/mL (≈ 9.41 µM)
MIC90 [23]: > 16 µg/mL
MIC50 [24]: 4 µg/mL (≈ 9.41 µM)
MIC90 [24]: 16 µg/mL (≈ 37.6 µM)
MIC90 [25]: 0.125 µg/mL (≈ 0.294 µM)
MIC [26]: 0.03 µg/mL (≈ 0.0706 µM)
MIC [27]: 8 µg/mL (≈ 18.8 µM)
MIC50 [28]: 0.03 µg/mL (≈ 0.0706 µM)
MIC90 [28]: 0.5 µg/mL (≈ 1.18 µM)
MIC50 [29]: 0.06 µg/mL (≈ 0.141 µM)
MIC90 [29]: > 16 µg/mL
MIC50 [30]: ≤ 0.016 µg/mL
MIC90 [30]: ≤ 0.016 µg/mL
MIC50 [31]: 2 µg/mL (≈ 4.71 µM)
MIC90 [31]: > 16 µg/mL
MIC50 [32]: 4 µg/mL (≈ 9.41 µM)
MIC50 [33]: 2 µg/mL (≈ 4.71 µM)
MIC90 [33]: > 16 µg/mL
MIC50 [34]: 8 µg/mL (≈ 18.8 µM)
MIC90 [34]: > 16 µg/mL
MIC50 [35]: ≤ 0.016 µg/mL
MIC90 [35]: 0.03 µg/mL (≈ 0.0706 µM)
MIC50 [36]: ≤ 0.016 µg/mL
MIC90 [36]: 0.03 µg/mL (≈ 0.0706 µM)
MIC [37]: 0.06 µg/mL (≈ 0.141 µM)
MIC [38]: 0.5 µg/mL (≈ 1.18 µM)
MIC [39]: 8 µg/mL (≈ 18.8 µM)
MIC50 [40]: 0.03 µg/mL (≈ 0.0706 µM)
MIC90 [40]: > 16 µg/mL
